Results of several laboratories.
Lines come from different studies, so protocols differ.
FLT3 K663Q: Receptor-type tyrosine-protein kinase FLT3 (FLT3, Homo sapiens, UniProt P36888, K663Q)
FLT3 N841I: Receptor-type tyrosine-protein kinase FLT3 (FLT3, Homo sapiens, UniProt P36888, N841I)
FLT3 D835H: Receptor-type tyrosine-protein kinase FLT3 (FLT3, Homo sapiens, UniProt P36888, D835H)
FLT3: Receptor-type tyrosine-protein kinase FLT3 (FLT3, Homo sapiens, UniProt P36888)
FLT3 R834Q: Receptor-type tyrosine-protein kinase FLT3 (FLT3, Homo sapiens, UniProt P36888, R834Q)
FLT3 D835V/ITD: Receptor-type tyrosine-protein kinase FLT3 (FLT3, Homo sapiens, UniProt P36888, D835V/ITD)

With CC(C)(O)c1cncc(-c2nc3ccc(F)cc3n2C2CC2)c1 the remaining binding was 100% (FLT3 K663Q; cell-free assay, competition with immobilised ligand; 1 µM).
Nc1ncnc2occ(-c3ccc(NC(=O)Nc4cc(C(F)(F)F)ccc4F)cc3)c12 has a remaining signal of 0.75% (FLT3 N841I; cell-free assay, inhibitor; 20 µM).
With Fc1cccc(-n2cnc3c(NCc4nc5c(F)c(F)ccc5[nH]4)nc(N4CCOCC4)nc32)c1 the binding vs control was 42% (FLT3 D835H; binding, competition with immobilised ligand; 10 µM).
With N[C@H]1CCN(c2nccc(-c3cnn4ncccc34)n2)C1 the remaining binding was 99% (FLT3; binding; 1 µM).
Cc1nc(N2CC[C@@H](O)C2)ncc1-c1cc(C(F)(F)F)cc2[nH]ncc12 gave a remaining binding of 73% (FLT3 R834Q; binding, competition with immobilised ligand; 1 µM).
CN(C)c1nccc(-c2cnc3ncccn23)n1 has a remaining binding of 72% (FLT3 N841I; binding; 1 µM).
For FC(F)(F)c1ccc2c(c1)nc(-c1cccnc1)n2C1CC1, the remaining binding was 100% (FLT3 K663Q; cell-free assay, competition with immobilised ligand; 1 µM).
The remaining binding of O=C(c1ccc(Nc2ncc(Cl)c(-c3cc4ccccc4s3)n2)cc1)N1CCC(N2CCCC2)CC1 is reported as 7.6% (FLT3 D835V/ITD; binding, competition with immobilised ligand; 1 µM).
CC1=C(C#N)[C@@H](c2ccc3[nH]nc(C)c3c2)C(C#N)=C(c2ccc(Cl)cc2)N1 gave a remaining binding of 100% (FLT3 D835H; cell-free assay, competition with immobilised ligand; 1 µM).
O=C(c1ccc(Nc2nccc(-c3cc4ccccc4s3)n2)cc1)N1CCC(N2CCCC2)CC1 has a remaining binding of 37% (FLT3 K663Q; binding, competition with immobilised ligand; 1 µM).
The remaining binding of F[C@@H]1CCN(c2nccc(-c3cnn4ncccc34)n2)C1 is reported as 100% (FLT3 N841I; binding; 1 µM).
For NS(=O)(=O)c1cc(NC(=O)C2(c3ccccc3Cl)CC2)ccc1Oc1cccc(Cl)c1, the remaining binding was 100% (FLT3 R834Q; cell-free assay, competition with immobilised ligand; 1 µM).
Cc1cnc(-c2ccc(-c3ccc(NC(=O)Nc4c(F)cc(F)cc4F)cc3F)c3c2C(=O)NC3)[nH]1 has an activity vs control of 1.6% (Receptor-type tyrosine-protein kinase FLT3 (FLT3, Homo sapiens, UniProt P36888, ITD); enzyme activity, inhibitor; 1 µM, 90 min).
O=C(c1ccc(Nc2ncc(Cl)c(-c3ccc(Cl)s3)n2)cc1)N1CCC(N2CCCC2)CC1 has a remaining binding of 1.3% (FLT3 K663Q; binding, competition with immobilised ligand; 1 µM).
The remaining binding of C[C@@H]1CCN(c2nccc(-c3cnn4ncccc34)n2)C1 is reported as 100% (FLT3 D835H; binding; 1 µM).
With COc1cc(Nc2c(C#N)cnc3cc(OCCCN4CCN(C)CC4)c(OC)cc23)c(Cl)cc1Cl the remaining signal was 30.3% (FLT3; cell-free assay; 0.5 µM).
CCN(CC)CCNC(=O)c1c(C)[nH]c(/C=C2\C(=O)Nc3ccc(F)cc32)c1C has a remaining activity of 1% (FLT3; enzyme activity, inhibitor; 0.1 µM).
With Cc1c(NC(=O)c2cc(C(N)=O)nc3cc(F)ccc23)c(C(F)(F)F)nn1Cc1ccc(C#N)cc1 the remaining binding was 99% (FLT3; cell-free assay, competition with immobilised ligand; 1 µM).
For CCCOc1ccc(OC)c(F)c1C(=O)c1ccc(C(=O)N[C@@H]2CNC[C@H]2NC(=O)c2ccc3[nH]ncc3c2)cc1, the remaining activity was 32% (FLT3; enzyme activity, inhibitor; 10 µM).
c1cnn2ncc(-c3ccnc(N4CCC45COC5)n3)c2c1 has a remaining binding of 82% (FLT3 R834Q; binding; 1 µM).
With Oc1cccc(-c2nc(N3CCOCC3)c3oc4ncccc4c3n2)c1 the remaining signal was 87.1% (FLT3; cell-free assay; 0.5 µM).
With CN(C)CC#Cc1ccc(OCCCc2sc(N3CCc4cccc(C(=O)Nc5nc6ccccc6s5)c4C3)nc2C(=O)O)c(F)c1 the remaining binding was 100% (FLT3 D835V/ITD; cell-free assay, competition with immobilised ligand; 1 µM).
The remaining binding of CN(C)c1nccc(-c2cnn3ncccc23)n1 is reported as 100% (FLT3 R834Q; binding; 1 µM).
